This is an account of results in ChEMBL document CHEMBL1821673, “Development of β-amino alcohol derivatives that inhibit Toll-like receptor 4 mediated inflammatory response as potential antiseptics” (J Med Chem, 2011).

One data set concerns Blood. The experiment in a line: Cytotoxicity against human whole blood assessed as hemolysis at 1 mM. The format is tissue-based. The conditions noted are these: 1000 µM. In short, it runs like this: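 Human whole blood anticoagulated with lepirudin, exposed to compound at up to 1 mM; hemolysis checked.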
The target in data set [1] is T1, Toll-like receptor 4 (Mus musculus, UniProt Q9QUK6).
T1 sequence (Q9QUK6 whole entry): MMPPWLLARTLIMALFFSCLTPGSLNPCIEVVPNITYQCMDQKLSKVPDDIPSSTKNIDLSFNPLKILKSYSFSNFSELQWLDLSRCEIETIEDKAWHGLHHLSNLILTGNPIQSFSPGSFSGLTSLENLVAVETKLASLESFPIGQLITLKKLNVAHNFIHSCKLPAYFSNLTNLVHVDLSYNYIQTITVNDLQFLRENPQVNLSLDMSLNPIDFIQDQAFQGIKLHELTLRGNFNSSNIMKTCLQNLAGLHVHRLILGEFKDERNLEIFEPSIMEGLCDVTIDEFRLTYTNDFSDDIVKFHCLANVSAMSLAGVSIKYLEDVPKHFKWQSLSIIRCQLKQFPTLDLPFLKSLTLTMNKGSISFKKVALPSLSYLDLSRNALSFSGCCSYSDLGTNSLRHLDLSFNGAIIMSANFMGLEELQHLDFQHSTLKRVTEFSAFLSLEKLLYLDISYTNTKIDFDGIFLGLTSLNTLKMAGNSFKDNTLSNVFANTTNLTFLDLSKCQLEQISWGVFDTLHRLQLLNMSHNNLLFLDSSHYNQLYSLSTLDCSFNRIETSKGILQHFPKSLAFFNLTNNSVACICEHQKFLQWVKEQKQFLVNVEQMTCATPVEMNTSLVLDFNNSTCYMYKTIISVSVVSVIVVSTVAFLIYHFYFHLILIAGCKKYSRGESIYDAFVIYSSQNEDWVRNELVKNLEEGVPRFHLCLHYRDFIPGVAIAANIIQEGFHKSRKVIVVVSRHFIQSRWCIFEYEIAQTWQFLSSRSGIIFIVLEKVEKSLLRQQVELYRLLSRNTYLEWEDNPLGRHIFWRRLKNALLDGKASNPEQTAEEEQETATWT
The experiment in a line: Inhibition of LPS-induced TLR4 activation in mouse RAW264.7 cells assessed as reduction in NO production after 18 to 24 hrs. The data set is classed as cell-based. The procedure, abridged:
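RAW264.7 cells, 100,000 per well, grown 24 h in RPMI with 10% FBS, then switched to unsupplemented RPMI. LPS and compound added together, 18–24 h at 37 °C. Medium nitrite measured with 2,3-diaminonaphthalene (ex 365/em 450 nm) against a nitrite standard curve. Quadruplicate; IC50 by a modified Kou-type method.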

The target of data set [2] is Serine/threonine-protein kinase PAK 1 (Homo sapiens) (UniProt Q13153). The data set can be described thus: Inhibition of PAK1 at 16 uM by luciferase fragment complementation assay.
Data set [3] deals with Serine/threonine-protein kinase pim-1 (Homo sapiens) (UniProt P11309). The data set can be described thus: Inhibition of PIM1 at 16 uM by luciferase fragment complementation assay.
Data set [4] deals with Serine/threonine-protein kinase PLK4 (Homo sapiens) (UniProt O00444). The experiment in a line: Inhibition of PLK4 at 16 uM by luciferase fragment complementation assay.
Data set [5] addresses Mitogen-activated protein kinase 1 (Homo sapiens) (UniProt P28482). The experiment in a line: Inhibition of […] at 16 uM by luciferase fragment complementation assay.
Data set [6] addresses Calcium/calmodulin-dependent protein kinase type 1 (Homo sapiens) (UniProt Q14012). The experiment in a line: Inhibition of CAMK1 at 16 uM by luciferase fragment complementation assay.
For data set [7], the target named is Hepatocyte growth factor receptor (Homo sapiens) (UniProt P08581). The experiment in a line: Inhibition of MET at 16 uM by luciferase fragment complementation assay.
The target in data set [8] is Proto-oncogene tyrosine-protein kinase Src (Homo sapiens) (UniProt P12931). The experiment in a line: Inhibition of SRC at 16 uM by luciferase fragment complementation assay.
The target of data set [9] is Discoidin domain-containing receptor 2 (Homo sapiens) (UniProt Q16832). The data set can be described thus: Inhibition of DDR2 at 16 uM by luciferase fragment complementation assay.
Data set [10] has as its target RAC-alpha serine/threonine-protein kinase (Homo sapiens) (UniProt P31749). The data set can be described thus: Inhibition of AKT1 at 16 uM by luciferase fragment complementation assay.
Data set [11] deals with Protein kinase C gamma type (Homo sapiens) (UniProt P05129). The experiment in a line: Inhibition of PKCgamma at 16 uM by luciferase fragment complementation assay.
Data set [12] concerns the target Platelet-derived growth factor receptor beta (Homo sapiens) (UniProt P09619). The data set can be described thus: Inhibition of PDGFRB at 16 uM by luciferase fragment complementation assay.
In data set [13] the target is Glycogen synthase kinase-3 alpha (Homo sapiens) (UniProt P49840). The experiment in a line: Inhibition of GSK3alpha at 16 uM by luciferase fragment complementation assay.
Data set [14] concerns the target T2, Toll-like receptor 4 (Homo sapiens, UniProt O00206). The experiment in a line: Inhibition of LPS-induced TLR4 activation in human whole blood assessed as inhibition of IL-8 release preincubated for 5 to 10 mins. In short, it runs like this:
(§1)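 Fresh human blood anticoagulated with lepirudin, preincubated with compound 5–10 min at 37 °C, then stimulated with 100 ng/mL ultrapure E. coli 0111:B4 LPS, rotating 2 h at 37 °C. Stopped with EDTA 10 mM final; plasma TNF-α, IL-8 and IL-6 measured by singleplex Bio-plex, expressed as % of LPS without inhibitor. n = 3 or 9, paired two-sided t-test.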

Data set [15] deals with T2, Toll-like receptor 4. The data set can be described thus: Inhibition of LPS-induced TLR4 activation in human whole blood assessed as inhibition of TNFalpha release preincubated for 5 to 10 mins. In short, it runs like this:
as §1

Data set [16] concerns the target T2, Toll-like receptor 4. The data set can be described thus: Inhibition of LPS-induced TLR4 activation in human whole blood assessed as inhibition of IL-6 release at 250 uM preincubated for 5 to 10 mins. The procedure, abridged:
as §1

In data set [17] the target is T2, Toll-like receptor 4. The experiment in a line: Inhibition of LPS-induced TLR4 activation in human whole blood assessed as inhibition of IL-6 release preincubated for 5 to 10 mins. In short, it runs like this:
as §1

Data set [18] addresses T2, Toll-like receptor 4. The data set can be described thus: Inhibition of LPS-induced TLR4 activation in human whole blood assessed as inhibition of IL-6 release at 500 uM preincubated for 5 to 10 mins. In short, it runs like this:
as §1

For data set [19], the target named is T2, Toll-like receptor 4. The data set can be described thus: Inhibition of LPS-induced TLR4 activation in human whole blood assessed as inhibition of TNFalpha release at 500 uM preincubated for 5 to 10 mins. In short, it runs like this:
as §1

The target in data set [20] is T2, Toll-like receptor 4. The data set can be described thus: Inhibition of LPS-induced TLR4 activation in human whole blood assessed as inhibition of IL-8 release at 500 uM preincubated for 5 to 10 mins. The procedure, abridged: as §1

Active and inactive are the calls of the source. No cut-off for these calls is given here.

T2 sequence (O00206 whole entry): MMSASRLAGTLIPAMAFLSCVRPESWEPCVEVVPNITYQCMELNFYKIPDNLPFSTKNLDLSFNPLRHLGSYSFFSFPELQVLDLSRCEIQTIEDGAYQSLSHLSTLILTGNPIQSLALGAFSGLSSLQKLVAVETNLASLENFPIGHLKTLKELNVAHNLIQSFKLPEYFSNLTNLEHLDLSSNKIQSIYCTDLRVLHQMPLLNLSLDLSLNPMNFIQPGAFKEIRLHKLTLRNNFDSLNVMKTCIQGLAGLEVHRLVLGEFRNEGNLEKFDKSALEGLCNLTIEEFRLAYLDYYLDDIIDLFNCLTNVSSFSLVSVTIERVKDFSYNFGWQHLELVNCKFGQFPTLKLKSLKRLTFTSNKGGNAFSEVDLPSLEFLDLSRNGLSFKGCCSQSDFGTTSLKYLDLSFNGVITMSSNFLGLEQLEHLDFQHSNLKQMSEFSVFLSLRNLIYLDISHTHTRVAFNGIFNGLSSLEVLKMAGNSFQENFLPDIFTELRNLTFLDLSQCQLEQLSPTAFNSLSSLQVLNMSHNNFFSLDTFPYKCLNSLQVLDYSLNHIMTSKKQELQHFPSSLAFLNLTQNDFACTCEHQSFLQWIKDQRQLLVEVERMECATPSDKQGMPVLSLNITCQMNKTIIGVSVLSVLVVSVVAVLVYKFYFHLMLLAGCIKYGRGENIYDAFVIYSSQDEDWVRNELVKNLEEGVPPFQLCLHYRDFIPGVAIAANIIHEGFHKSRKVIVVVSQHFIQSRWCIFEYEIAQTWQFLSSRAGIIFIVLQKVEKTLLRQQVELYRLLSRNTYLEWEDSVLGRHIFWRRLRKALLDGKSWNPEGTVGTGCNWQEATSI
Chain of Calcium/calmodulin-dependent protein kinase type 1 (Homo sapiens) (Q14012 whole entry, looked up, the tested form may be a part): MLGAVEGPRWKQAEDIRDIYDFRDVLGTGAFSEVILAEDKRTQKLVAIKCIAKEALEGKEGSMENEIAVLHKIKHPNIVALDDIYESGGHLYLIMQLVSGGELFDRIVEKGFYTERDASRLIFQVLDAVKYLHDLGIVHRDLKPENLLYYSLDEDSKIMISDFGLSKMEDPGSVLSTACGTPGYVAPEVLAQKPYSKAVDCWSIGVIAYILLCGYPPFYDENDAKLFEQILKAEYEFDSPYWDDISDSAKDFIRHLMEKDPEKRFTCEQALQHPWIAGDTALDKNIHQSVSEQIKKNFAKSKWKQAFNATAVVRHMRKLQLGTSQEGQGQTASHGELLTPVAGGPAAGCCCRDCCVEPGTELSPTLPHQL
Chain of Serine/threonine-protein kinase PLK4 (Homo sapiens) (O00444 whole entry, the tested form may be a part): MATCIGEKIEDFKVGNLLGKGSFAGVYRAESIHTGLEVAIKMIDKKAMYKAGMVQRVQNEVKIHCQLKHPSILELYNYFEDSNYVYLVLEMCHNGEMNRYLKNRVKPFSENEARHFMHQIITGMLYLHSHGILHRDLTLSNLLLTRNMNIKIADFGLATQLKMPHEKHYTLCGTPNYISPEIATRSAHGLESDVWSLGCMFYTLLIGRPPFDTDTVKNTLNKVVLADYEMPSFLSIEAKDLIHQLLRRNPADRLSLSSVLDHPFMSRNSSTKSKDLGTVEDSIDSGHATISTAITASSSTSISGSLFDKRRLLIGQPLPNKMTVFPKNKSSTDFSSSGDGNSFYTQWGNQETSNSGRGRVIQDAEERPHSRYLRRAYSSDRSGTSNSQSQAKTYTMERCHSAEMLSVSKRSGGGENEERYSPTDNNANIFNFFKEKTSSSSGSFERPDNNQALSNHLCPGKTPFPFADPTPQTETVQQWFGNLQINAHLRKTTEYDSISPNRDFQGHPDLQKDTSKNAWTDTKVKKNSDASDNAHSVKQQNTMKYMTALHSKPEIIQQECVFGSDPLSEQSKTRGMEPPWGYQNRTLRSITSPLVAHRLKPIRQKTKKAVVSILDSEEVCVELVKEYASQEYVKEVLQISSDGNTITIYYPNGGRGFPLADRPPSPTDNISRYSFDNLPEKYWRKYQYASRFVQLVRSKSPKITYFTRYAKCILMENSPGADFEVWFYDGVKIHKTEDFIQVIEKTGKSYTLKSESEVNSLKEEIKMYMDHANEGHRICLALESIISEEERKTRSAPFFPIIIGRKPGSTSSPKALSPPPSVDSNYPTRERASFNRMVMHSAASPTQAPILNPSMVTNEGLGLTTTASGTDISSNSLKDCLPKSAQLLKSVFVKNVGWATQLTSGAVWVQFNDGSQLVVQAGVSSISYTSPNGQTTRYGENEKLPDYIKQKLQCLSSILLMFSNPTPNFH
Chain of Mitogen-activated protein kinase 1 (Homo sapiens) (P28482 whole entry, the tested form may be a part): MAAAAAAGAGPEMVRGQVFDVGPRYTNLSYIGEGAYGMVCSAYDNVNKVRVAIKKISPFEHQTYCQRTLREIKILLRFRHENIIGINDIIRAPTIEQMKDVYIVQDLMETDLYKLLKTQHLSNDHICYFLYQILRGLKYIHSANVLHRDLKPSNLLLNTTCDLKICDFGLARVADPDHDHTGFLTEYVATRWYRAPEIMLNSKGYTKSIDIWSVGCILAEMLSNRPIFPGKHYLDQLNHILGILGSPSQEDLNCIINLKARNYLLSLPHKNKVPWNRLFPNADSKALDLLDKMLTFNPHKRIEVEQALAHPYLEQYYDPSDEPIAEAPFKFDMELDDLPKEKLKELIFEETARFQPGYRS
Chain of Platelet-derived growth factor receptor beta (Homo sapiens) (P09619 whole entry, the tested form may be a part): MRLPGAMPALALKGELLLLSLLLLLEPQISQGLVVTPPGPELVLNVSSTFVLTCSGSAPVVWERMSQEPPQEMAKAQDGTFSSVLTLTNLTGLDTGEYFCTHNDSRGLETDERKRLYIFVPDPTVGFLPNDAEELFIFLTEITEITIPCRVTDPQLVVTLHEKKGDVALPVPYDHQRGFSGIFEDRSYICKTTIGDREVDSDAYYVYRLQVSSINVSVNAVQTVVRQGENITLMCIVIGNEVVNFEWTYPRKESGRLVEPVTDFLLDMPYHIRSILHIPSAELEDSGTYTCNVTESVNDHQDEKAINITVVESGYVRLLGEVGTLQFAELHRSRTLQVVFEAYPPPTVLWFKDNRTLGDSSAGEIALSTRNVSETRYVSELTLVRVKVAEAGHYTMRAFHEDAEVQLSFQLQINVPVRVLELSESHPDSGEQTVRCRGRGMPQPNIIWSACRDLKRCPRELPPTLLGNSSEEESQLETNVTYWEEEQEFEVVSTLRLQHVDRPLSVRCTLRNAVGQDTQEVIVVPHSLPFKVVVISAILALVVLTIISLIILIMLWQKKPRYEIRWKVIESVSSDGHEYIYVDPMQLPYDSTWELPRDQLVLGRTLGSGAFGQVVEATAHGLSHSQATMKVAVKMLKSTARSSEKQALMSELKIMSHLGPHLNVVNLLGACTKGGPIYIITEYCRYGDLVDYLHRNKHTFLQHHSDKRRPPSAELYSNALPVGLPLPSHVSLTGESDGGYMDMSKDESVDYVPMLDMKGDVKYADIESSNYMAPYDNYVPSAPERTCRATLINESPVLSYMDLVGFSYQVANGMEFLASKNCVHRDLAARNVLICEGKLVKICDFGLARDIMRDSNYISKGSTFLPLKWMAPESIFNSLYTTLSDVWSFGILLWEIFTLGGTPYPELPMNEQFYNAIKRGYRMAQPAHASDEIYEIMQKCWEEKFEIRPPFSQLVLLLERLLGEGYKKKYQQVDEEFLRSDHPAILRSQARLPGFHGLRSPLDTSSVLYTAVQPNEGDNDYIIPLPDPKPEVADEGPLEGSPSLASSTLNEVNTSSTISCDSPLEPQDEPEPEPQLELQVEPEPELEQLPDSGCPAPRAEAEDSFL
Chain of Serine/threonine-protein kinase pim-1 (Homo sapiens) (P11309 whole entry, looked up, the tested form may be a part): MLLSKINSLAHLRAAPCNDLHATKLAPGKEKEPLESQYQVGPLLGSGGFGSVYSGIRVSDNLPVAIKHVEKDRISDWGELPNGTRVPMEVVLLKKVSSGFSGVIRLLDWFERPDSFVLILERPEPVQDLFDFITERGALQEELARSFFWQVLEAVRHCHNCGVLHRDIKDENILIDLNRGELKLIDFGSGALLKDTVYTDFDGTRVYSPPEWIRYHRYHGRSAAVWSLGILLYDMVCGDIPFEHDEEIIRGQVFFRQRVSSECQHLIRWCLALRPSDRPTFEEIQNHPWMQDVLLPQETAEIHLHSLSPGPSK
Chain of Glycogen synthase kinase-3 alpha (Homo sapiens) (P49840 2-483 limits assumed): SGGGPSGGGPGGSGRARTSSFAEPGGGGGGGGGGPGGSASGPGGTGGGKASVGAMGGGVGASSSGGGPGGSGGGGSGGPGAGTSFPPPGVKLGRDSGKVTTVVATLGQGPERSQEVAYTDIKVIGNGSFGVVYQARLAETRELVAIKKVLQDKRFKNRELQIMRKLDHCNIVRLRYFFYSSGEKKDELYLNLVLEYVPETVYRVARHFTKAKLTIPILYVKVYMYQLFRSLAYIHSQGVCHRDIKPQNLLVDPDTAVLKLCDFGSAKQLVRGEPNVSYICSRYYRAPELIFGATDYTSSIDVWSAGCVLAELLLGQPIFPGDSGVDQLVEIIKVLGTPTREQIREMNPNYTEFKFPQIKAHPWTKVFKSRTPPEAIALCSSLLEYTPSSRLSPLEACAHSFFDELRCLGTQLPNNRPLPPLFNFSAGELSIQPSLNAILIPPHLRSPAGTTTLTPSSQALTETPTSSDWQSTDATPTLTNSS
Chain of Serine/threonine-protein kinase PAK 1 (Homo sapiens) (Q13153 whole entry, the tested form may be a part): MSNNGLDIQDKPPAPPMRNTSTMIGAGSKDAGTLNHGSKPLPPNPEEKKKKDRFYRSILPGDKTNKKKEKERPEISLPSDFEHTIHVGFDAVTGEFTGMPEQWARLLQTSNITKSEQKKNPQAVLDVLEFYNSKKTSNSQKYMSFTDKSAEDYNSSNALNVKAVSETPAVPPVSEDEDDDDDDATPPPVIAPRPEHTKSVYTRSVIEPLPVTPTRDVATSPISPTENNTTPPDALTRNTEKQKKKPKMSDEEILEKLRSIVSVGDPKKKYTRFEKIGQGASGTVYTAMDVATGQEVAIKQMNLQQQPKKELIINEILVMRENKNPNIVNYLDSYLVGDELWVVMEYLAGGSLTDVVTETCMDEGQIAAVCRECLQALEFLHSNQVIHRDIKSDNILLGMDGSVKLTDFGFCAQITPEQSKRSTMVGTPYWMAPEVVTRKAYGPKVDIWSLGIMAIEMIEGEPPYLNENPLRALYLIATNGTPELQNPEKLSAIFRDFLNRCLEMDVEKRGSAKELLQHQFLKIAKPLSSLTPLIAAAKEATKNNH

A word on the IC50: it is the concentration that inhibits the measured activity by half. As for `CCOc1ccc(OCC(O)CN(C)Cc2c(C)nn(Cc3ccccc3C(F)(F)F)c2C)cc1` (racemic), in the data set with Blood, the Activity entry is recorded as “Non-toxic”. The half-inhibitory concentration (IC50) on Toll-like receptor 4 [1] was determined as 32.1 µM.

In the case of `CCOc1ccc(OCC(O)CN(C)Cc2c(C)nn(Cc3ccccc3)c2C)cc1` (racemic), the Activity result with Blood is on record as “Non-toxic”. The IC50 on Toll-like receptor 4 [1] came to 51.8 µM.

Regarding `C=Cc1ccccc1Cn1nc(C)c(CN(C)CC(O)COc2ccc(OCC)cc2)c1C` (racemic), the Activity result in the data set on Blood is recorded as “Non-toxic”. Also, the IC50 on Toll-like receptor 4 [1] came out at 24.7 µM.

`Cc1nn(Cc2ccccc2Cl)c(C)c1CN(C)CC(O)COc1ccccc1` (racemic): the Activity entry with Blood is reported as “Non-toxic”. On Toll-like receptor 4 [1], the IC50 is 64.3 µM.

What is called inhibition is the drop in the measured response relative to a control, in per cent. As to `Cc1nn(Cc2ccccc2Cl)c(C)c1CN(C)CC(O)COc1ccc(Cl)cc1` (racemic), the inhibition in data set [2], in [3], in data set [4], in [5], in [6] and in [7] was not above 27% throughout. The inhibition in data set [8], in data set [9], in [10], in data set [11], in data set [12] and in data set [13] was not above 27% in each case. Further, the Activity entry in the data set with Blood was “Non-toxic”. Moreover, the IC50 at Toll-like receptor 4 [1] worked out at 16.1 µM.

As for `C=Cc1ccccc1Cn1nc(C)c(CN(C)CC(O)COc2ccc(Cl)cc2)c1C` (racemic), in the data set with Blood, the Activity result was “Non-toxic”. Also, the IC50 on Toll-like receptor 4 [1] worked out at 23.2 µM.

With `Cc1nn(Cc2ccccc2Cl)c(C)c1CN(C)CC(O)COc1ccc(C(F)(F)F)cc1` (racemic), in the data set on Blood, the Activity result was “Non-toxic”. On Toll-like receptor 4 [1], the IC50 turned out to be 23.7 µM.

Take `Cc1nn(Cc2ccccc2Cl)c(C)c1CN(C)C[C@H](O)COc1ccc(Cl)cc1`: the Activity entry in the data set with Blood is given as “Non-toxic”. In addition, on Toll-like receptor 4 [1], the IC50 came to 15.6 µM.

Regarding `C=CCOc1ccc(OCC(O)CN(C)Cc2c(C)nn(Cc3ccccc3Cl)c2C)cc1` (racemic), the Activity result with Blood is “Non-toxic”. On Toll-like receptor 4 [1], the IC50 is 44.6 µM.

In the case of `C=CCOc1ccc(OCC(O)CN(C)Cc2c(C)nn(Cc3ccccc3C=C)c2C)cc1` (racemic), the Activity result in the data set with Blood is recorded as “Non-toxic”. Further, the IC50 on Toll-like receptor 4 [1] came out at 23.1 µM.

Take `CCOc1ccc(OCC(O)CN(C)Cc2c(C)nn(Cc3ccccc3F)c2C)cc1` (racemic): the Activity entry in the data set with Blood is listed as “Non-toxic”. Besides, the IC50 at Toll-like receptor 4 [1] is 47.7 µM.

As for `Cc1nn(Cc2ccccc2)c(C)c1CN(C)CC(O)COc1ccccc1` (racemic), the Activity entry in the data set with Blood was “Non-toxic”. Besides, the inhibition entry on Toll-like receptor 4 [14], at Toll-like receptor 4 [15] and on Toll-like receptor 4 [17] was “Dose-dependent effect” each time. Further, the inhibition result at Toll-like receptor 4 [16] is “inactive”. The IC50 at Toll-like receptor 4 [1] is more than 100 µM. Also, the inhibition entry at Toll-like receptor 4 [18], on Toll-like receptor 4 [19] and at Toll-like receptor 4 [20] was “Active” in each case.

On to `Cc1nn(Cc2ccccc2Cl)c(C)c1CN(C)C[C@@H](O)COc1ccc(Cl)cc1`, for which the Activity result in the data set with Blood is “Non-toxic”. Besides, the IC50 at Toll-like receptor 4 [1] is 15.5 µM.

Consider `CCOc1ccc(OCC(O)CN(C)Cc2c(C)nn(Cc3ccccc3OC)c2C)cc1` (racemic), for which, in the data set with Blood, the Activity result was “Non-toxic”. Moreover, the IC50 on Toll-like receptor 4 [1] was more than 100 µM.

Regarding `CCOc1ccc(OC[C@H](O)CN(C)Cc2c(C)nn(Cc3ccccc3Cl)c2C)cc1`, the Activity entry in the data set with Blood was “Non-toxic”. The IC50 on Toll-like receptor 4 [1] stood at 24.8 µM.

For the molecule `CCOc1ccc(OCC(O)CN(C)Cc2c(C)nn(Cc3ccc(OC)cc3)c2C)cc1` (racemic), the Activity result in the data set on Blood is on record as “Non-toxic”. For the same molecule, at Toll-like receptor 4 [1], the half-maximal inhibitory concentration (IC50) was determined as 67.6 µM.

With `Cc1nn(Cc2ccccc2Cl)c(C)c1CN(C)CC(O)COc1ccc(C#N)cc1` (racemic), the Activity entry in the data set on Blood is on record as “Non-toxic”. Also, at Toll-like receptor 4 [1], the 50% inhibitory concentration (IC50) worked out at 52.7 µM.

`CCOc1ccc(OC[C@@H](O)CN(C)Cc2c(C)nn(Cc3ccccc3Cl)c2C)cc1`: the Activity entry in the data set on Blood was “Non-toxic”. Moreover, the IC50 at Toll-like receptor 4 [1] stood at 24.3 µM.

On to `Cc1nn(Cc2ccccc2C(F)(F)F)c(C)c1CN(C)CC(O)COc1ccc(C(F)(F)F)cc1` (racemic), for which, in the data set on Blood, the Activity result is given as “Non-toxic”. The IC50 at Toll-like receptor 4 [1] was 27.3 µM.

Turning to `COCCc1ccc(OCC(O)CN(C)Cc2c(C)nn(Cc3ccccc3Cl)c2C)cc1` (racemic), the Activity result in the data set with Blood is listed as “Non-toxic”. In addition, the concentration for half-maximal inhibition (IC50) on Toll-like receptor 4 [1] came out at 57.3 µM.

Turning to `Cc1nn(Cc2ccccc2Cl)c(C)c1CN(C)CC(O)COc1ccc(Cl)c(Cl)c1` (racemic), the Activity entry with Blood is recorded as “Non-toxic”. Further, the IC50 on Toll-like receptor 4 [1] amounted to 20.1 µM.

As for `CCOc1ccc(OCC(CN(C)Cc2c(C)nn(Cc3ccccc3Cl)c2C)OC)cc1` (racemic), the concentration for half-maximal inhibition (IC50) on Toll-like receptor 4 [1] was 19.8 µM.

On to `CCOc1ccc(OCC(O)CN(C)Cc2c(C)nn(Cc3ccccc3C)c2C)cc1` (racemic), for which, in the data set with Blood, the Activity result was “Non-toxic”. Moreover, the IC50 on Toll-like receptor 4 [1] is 47.7 µM.

As to `CCOc1ccc(OCC(O)CN(C)Cc2c(C)nn(Cc3cccc(Cl)c3)c2C)cc1` (racemic), the Activity entry in the data set on Blood is reported as “Non-toxic”. Moreover, the IC50 at Toll-like receptor 4 [1] worked out at 16.5 µM.

For the molecule `CCOc1ccc(OCC(O)CN(C)Cc2c(C)nn(Cc3ccc(Cl)c(Cl)c3)c2C)cc1` (racemic), in the data set on Blood, the Activity entry is recorded as “Non-toxic”. At Toll-like receptor 4 [1], the IC50 worked out at 21.8 µM.

`COc1ccccc1OCC(O)CN(C)Cc1c(C)nn(Cc2ccccc2Cl)c1C` (racemic): the Activity entry with Blood is “Non-toxic”. At Toll-like receptor 4 [1], the IC50 came out at 92.5 µM.
